The values that follow come from ChEMBL document CHEMBL3124784, “Synthesis, in vitro antiplasmodial activity and cytotoxicity of a series of artemisinin-triazine hybrids and hybrid-dimers” (Eur J Med Chem, 2014).

Series [1] is described as follows: Selectivity index, ratio of IC50 for CHO cells to IC50 for asexual erythrocytic stage of chloroquine-sensitive Plasmodium falciparum NF54. It is filed as toxicity, cell-based. The conditions noted are these: hamster; read-out: Ratio IC50.
Series [2] has as its system CHO. The experiment in a line: Cytotoxicity against CHO cells after 48 hrs by MTT assay. It is filed as cell-based. The following applies: Cricetulus griseus.
Series [3] deals with Plasmodium falciparum. The experiment in a line: Antiplasmodial activity against asexual erythrocytic stage of chloroquine-resistant Plasmodium falciparum Dd2 assessed as parasite growth inhibition after 48 hrs by lactate dehydrogenase assay. It is filed as functional, organism-based. The following applies: Dd2, 48 h. The procedure, abridged:
(§1)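 pLDH assay (modified Makler method) on cultured parasites, 48 h exposure. Stocks 20 mg/mL in 100% DMSO, stored at −20 °C, diluted in complete medium on the day of analysis; suspensions tested if not fully dissolved. Two-fold serial dilutions over ten concentrations; references started at 1000 ng/mL. Full dose-response for IC50; triplicate on one occasion.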

Series [4] in a line: Resistance index, ratio of IC50 for asexual erythrocytic stage of chloroquine-resistant Plasmodium falciparum Dd2 to IC50 for asexual erythrocytic stage of chloroquine-sensitive Plasmodium falciparum NF54. Type of series: functional.
Series [5] has as its system Plasmodium falciparum. Briefly: Antiplasmodial activity against asexual erythrocytic stage of chloroquine-sensitive Plasmodium falciparum NF54 assessed as parasite growth inhibition after 48 hrs by lactate dehydrogenase assay. The following applies: NF54, 48 h. It is filed as functional, organism-based. The procedure, abridged:
as §1

Series [6] concerns Plasmodium falciparum. Briefly: Potency index, ratio of pyrimethamine IC50 to compound IC50 for asexual erythrocytic stage of chloroquine-sensitive Plasmodium falciparum NF54. Type of series: functional.
In series [7] the test system is Plasmodium falciparum. Briefly: Potency index, ratio of chloroquine IC50 to compound IC50 for asexual erythrocytic stage of chloroquine-sensitive Plasmodium falciparum NF54. It is filed as functional.

For orientation: IC50 means the concentration that gives 50% inhibition. `C[C@H]1[C@@H](OCCNCCNc2nc(Nc3ccccc3)nc(Nc3ccccc3)n2)O[C@@H]2O[C@@]3(C)CC[C@H]4[C@H](C)CC[C@@H]1[C@@]24OO3.O=C(O)C(=O)O`: the selectivity ratio in series [1] worked out at 588. In addition, the IC50 in series [2] worked out at 16 µM; in series [3], 59.1 nM; in series [5], 27.2 nM. In addition, the Ratio IC50 in series [4] is 2.2; in series [6], “<=6000”.

As to `C[C@H]1[C@@H](OCCNCCNc2nc(N3CCCCC3)nc(N3CCCCC3)n2)O[C@@H]2O[C@@]3(C)CC[C@H]4[C@H](C)CC[C@@H]1[C@@]24OO3.O=C(O)C(=O)O`, the selectivity ratio in series [1] is 150. Further, the IC50 stood at 3.1 µM in series [2], 47.5 nM in series [3] and 20.6 nM in series [5]. Moreover, the Ratio IC50 is 2.3 in series [4] and “<=6000” in series [6].

With `COc1ccc(Nc2nc(NCCNCCO[C@H]3O[C@@H]4O[C@@]5(C)CC[C@H]6[C@H](C)CC[C@@H]([C@H]3C)[C@@]46OO5)nc(N3CCCCC3)n2)cc1.O=C(O)C(=O)O`, the selectivity ratio in series [1] came to 105. Moreover, the IC50 in series [2] turned out to be 3 µM; in series [3], 46.3 nM; in series [5] it was 28 nM. The Ratio IC50 in series [4] is 1.7; in series [6] it was “<=6000”.

Turning to `COc1ccc(Nc2nc(NCCNCCO[C@H]3O[C@@H]4O[C@@]5(C)CC[C@H]6[C@H](C)CC[C@@H]([C@H]3C)[C@@]46OO5)nc(Nc3ccccc3)n2)cc1.O=C(O)C(=O)O`, the selectivity ratio in series [1] was greater than 5050. The figures for the IC50 in series [2], in series [3] and in series [5] were greater than 100 µg/mL, 28.8 nM and 19.8 nM, respectively. Further, the Ratio IC50 was 1.5 in series [4] and “<=6000” in series [6].

Turning to `C[C@H]1[C@H](OC(=O)CCC(=O)O)O[C@@H]2O[C@@]3(C)CC[C@H]4[C@H](C)CC[C@@H]1[C@@]24OO3` [ARTESUNATE], the IC50 in series [3] is 8.1 nM; in series [5], less than 5.2 nM.

On to `CCc1nc(N)nc(N)c1-c1ccc(Cl)cc1` [PYRIMETHAMINE], for which the IC50 in series [2] is 271 µM; in series [3], 60700 nM; in series [5], 33000 nM.

Turning to `COc1ccc(Nc2nc(NCCN(CCO[C@H]3O[C@@H]4O[C@@]5(C)CC[C@H]6[C@H](C)CC[C@@H]([C@H]3C)[C@@]46OO5)CCO[C@H]3O[C@@H]4O[C@@]5(C)CC[C@H]6[C@H](C)CC[C@@H]([C@H]3C)[C@@]46OO5)nc(Nc3ccc(OC)cc3)n2)cc1.O=C(O)C(=O)O`, the selectivity ratio in series [1] was greater than 18200. For the same compound, the “Ratio IC50” value in series [7] was 2; in series [4] it was 1.9; in series [6], “<=6000”. The IC50 was greater than 100 µg/mL in series [2], 10.6 nM in series [3] and 5.5 nM in series [5].

As for `COc1ccc(Nc2nc(NCCNCCO[C@H]3O[C@@H]4O[C@@]5(C)CC[C@H]6[C@H](C)CC[C@@H]([C@H]3C)[C@@]46OO5)nc(N3CCOCC3)n2)cc1.O=C(O)C(=O)O`, the selectivity ratio in series [1] was found to be 81. Also, the figures for the IC50 in series [2], in series [3] and in series [5] were 3.1 µM, 57.4 nM and 38.5 nM, respectively. Further, the Ratio IC50 in series [4] was 1.5; in series [6], “<=6000”.

Take `C[C@H]1[C@@H](OCCN(CCNc2nc(Nc3ccccc3)nc(N3CCOCC3)n2)CCO[C@H]2O[C@@H]3O[C@@]4(C)CC[C@H]5[C@H](C)CC[C@@H]([C@H]2C)[C@@]35OO4)O[C@@H]2O[C@@]3(C)CC[C@H]4[C@H](C)CC[C@@H]1[C@@]24OO3.O=C(O)C(=O)O`: the selectivity ratio in series [1] is greater than 13500. Besides, the IC50 is greater than 100 µg/mL in series [2], 10.2 nM in series [3] and 7.9 nM in series [5]. Besides, the Ratio IC50 was 1.3 in series [4] and “<=6000” in series [6].

In the case of `C[C@H]1[C@@H](OCCNCCNc2nc(N3CCOCC3)nc(N3CCOCC3)n2)O[C@@H]2O[C@@]3(C)CC[C@H]4[C@H](C)CC[C@@H]1[C@@]24OO3.O=C(O)C(=O)O`, the selectivity ratio in series [1] stood at 160. Further, the IC50 in series [2] is 3.1 µM; in series [3] it was 85 nM; in series [5] it was 19.3 nM. The values for the Ratio IC50 in series [4] and in series [6] were 4.4 and “<=6000”, respectively.

With `C[C@H]1[C@@H](O)O[C@@H]2O[C@@]3(C)CC[C@H]4[C@H](C)CC[C@@H]1[C@@]24OO3` [ARTENIMOL], the selectivity ratio in series [1] is 162000. For the same compound, the IC50 turned out to be 148 µM in series [2], 8.8 nM in series [3] and 0.9 nM in series [5]. Further, in series [4], the Ratio IC50 was determined as 9.7.

Consider `COc1ccc(Nc2nc(NCCN(CCO[C@H]3O[C@@H]4O[C@@]5(C)CC[C@H]6[C@H](C)CC[C@@H]([C@H]3C)[C@@]46OO5)CCO[C@H]3O[C@@H]4O[C@@]5(C)CC[C@H]6[C@H](C)CC[C@@H]([C@H]3C)[C@@]46OO5)nc(NCCN(C(C)C)C(C)C)n2)cc1.O=C(O)C(=O)O`, for which the selectivity ratio in series [1] is greater than 3080. Moreover, the values for the IC50 in series [2], in series [3] and in series [5] were greater than 100 µg/mL, 33.1 nM and 31.8 nM, respectively. Further, the Ratio IC50 in series [4] was 1; in series [6] it was “<=6000”.

With `CC[C@H]1CN2CCc3cc(OC)c(OC)cc3[C@@H]2C[C@@H]1C[C@H]1NCCc2cc(OC)c(OC)cc21` [EMETINE], the half-inhibitory concentration (IC50) in series [2] is 0.1 µM.

Turning to `C[C@H]1[C@@H](OCCN(CCNc2nc(Nc3ccccc3)nc(Nc3ccccc3)n2)CCO[C@H]2O[C@@H]3O[C@@]4(C)CC[C@H]5[C@H](C)CC[C@@H]([C@H]2C)[C@@]35OO4)O[C@@H]2O[C@@]3(C)CC[C@H]4[C@H](C)CC[C@@H]1[C@@]24OO3.O=C(O)C(=O)O`, in series [1], the selectivity ratio worked out at 54. For the same compound, the concentration for half-maximal inhibition (IC50) in series [2] came out at 0.7 µM; in series [3], 10.3 nM; in series [5], 12.9 nM. Moreover, the Ratio IC50 in series [4] is 0.8; in series [6], “<=6000”.

As to `COc1ccc(Nc2nc(NCCN(CCO[C@H]3O[C@@H]4O[C@@]5(C)CC[C@H]6[C@H](C)CC[C@@H]([C@H]3C)[C@@]46OO5)CCO[C@H]3O[C@@H]4O[C@@]5(C)CC[C@H]6[C@H](C)CC[C@@H]([C@H]3C)[C@@]46OO5)nc(N3CCCCC3)n2)cc1.O=C(O)C(=O)O`, the selectivity ratio in series [1] turned out to be 1470. Further, the IC50 in series [2] was 17 µM; in series [3] it was 13.6 nM; in series [5], 11.6 nM. In addition, the figures for the Ratio IC50 in series [4] and in series [6] were 1.2 and “<=6000”, respectively.

Take `COc1ccc(Nc2nc(NCCN(CCO[C@H]3O[C@@H]4O[C@@]5(C)CC[C@H]6[C@H](C)CC[C@@H]([C@H]3C)[C@@]46OO5)CCO[C@H]3O[C@@H]4O[C@@]5(C)CC[C@H]6[C@H](C)CC[C@@H]([C@H]3C)[C@@]46OO5)nc(N3CCOCC3)n2)cc1.O=C(O)C(=O)O`: the selectivity ratio in series [1] was determined as 35. For the same compound, the IC50 worked out at 0.9 µM in series [2], 35.9 nM in series [3] and 25.8 nM in series [5]. Further, the Ratio IC50 in series [4] was 1.4; in series [6] it was “<=6000”.

On to `COc1ccc(Nc2nc(NCCNCCO[C@H]3O[C@@H]4O[C@@]5(C)CC[C@H]6[C@H](C)CC[C@@H]([C@H]3C)[C@@]46OO5)nc(NCCN(C(C)C)C(C)C)n2)cc1.O=C(O)C(=O)O`, for which the selectivity ratio in series [1] worked out at 23. Besides, the figures for the IC50 in series [2], in series [3] and in series [5] were 0.9 µM, 74.7 nM and 39.1 nM, respectively. Also, the Ratio IC50 in series [4] is 1.9; in series [6] it was “<=6000”.
